In ChEMBL document CHEMBL2412961, “CD4 mimics as HIV entry inhibitors: lead optimization studies of the aromatic substituents” (Bioorg Med Chem, 2013):
pIC50: −log10 of the molar value. The source made the active and inactive calls. The rule behind the calls is not given here.

Key:
[1] = test system: PM1; assay: Induction of conformational change in human immunodeficiency virus 1 JR-FL R5 subtype B gp120 infected in human PM1 cells assessed as increase in binding affinity to monoclonal antibody 4C11 at 100 uM after 15 mins by FACS analysis; assay type: cell-based
Outline: (§1)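 PM1 cells chronically infected with JR-FL (R5, subtype B) were pre-incubated with CD4 mimic for 15 min, with sCD4 at 0.5 µg/mL as reference. They were then incubated with CD4i mAb 4C11 at 4 °C for 15 min, washed with PBS and stained with FITC anti-human IgG. Flow cytometry read the 4C11 mean fluorescence intensity on gated PM1 cells, with anti-CD19 as control antibody. There were at least two independent experiments.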

[2] = Cytotoxicity against CCR5-expressing human PM1 cells assessed as reduction of cell viability after 7 days by WST8 assay; assay type: cell-based
Outline: (§2)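 PM1/CCR5 cells were infected with the HIV-1 R5 primary isolate YTA, or mock-infected for cytotoxicity, and incubated with compound at 37 °C for 7 days. Viability was read by WST-8 (Cell Counting Kit-8). IC50 is the concentration giving 50% protection from virus-induced cytopathogenicity. CC50 is the concentration giving 50% loss of viability in mock-infected cells. Assays were run in duplicate or triplicate.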

[3] = test system: Human immunodeficiency virus 1; assay: Antiviral activity against Human immunodeficiency virus 1 R5 primary isolate YTA48P infected in CCR5-expressing human PM1 cells assessed as inhibition of virus-induced cytopathogenicity after 7 days by WST8 assay; assay type: functional, organism-based; settings: PM1, 168 h; outline: as §2
[4] = test system: PM1; assay: Induction of conformational change in human immunodeficiency virus 1 JR-FL R5 subtype B gp120 infected in human PM1 cells assessed as increase in binding affinity to monoclonal antibody 4C11 at 25 to 100 uM after 15 mins by FACS analysis; assay type: cell-based; outline: as §1

Cc1ccc(NC(=O)C(=O)NC2CC3(CCCCC3)NC3(CCCCC3)C2)cc1Cl (stereo not given)
Activity [1]: Active
CC50 at 168 h [2]: 11 µM
pIC50 [3]: 5.21

O=C(Nc1ccc(Cl)cc1)C(=O)NC1CC2(CCCCC2)NC2(CCCCC2)C1 (stereo not given)
pIC50 [3]: 6.37

Cc1ccc(NC(=O)C(=O)NC2CC(C)(C)NC(C)(C)C2)cc1
pIC50 [3]: 5.05

O=C(Nc1ccc(Cl)c(Cl)c1)C(=O)NC1CC2(CCCCC2)NC2(CCCCC2)C1 (stereo not given)
Activity [1]: Active
CC50 at 168 h [2]: 11 µM
pIC50 [3]: 6.21

Cc1ccc(NC(=O)C(=O)NC2CC3(CCCCC3)NC3(CCCCC3)C2)cc1Br (stereo not given)
Activity [1]: Active
CC50 at 168 h [2]: 11 µM
pIC50 [3]: 5.49

Cc1ccc(NC(=O)C(=O)NC2CC(C)(C)NC(C)(C)C2)cc1Cl
Activity [1]: Active
CC50 at 168 h [2]: 62 µM
pIC50 [3]: 5.49

CC1(C)CC(NC(=O)C(=O)Nc2ccc(Cl)c(F)c2)CC(C)(C)N1
Activity [1]: Active
CC50 at 168 h [2]: 94 µM
pIC50 [3]: 6.49

CC1(C)CC(NC(=O)C(=O)Nc2ccc(Cl)c(Cl)c2)CC(C)(C)N1
Activity [1]: Active
CC50 at 168 h [2]: 36 µM
pIC50 [3]: 5.39

Cc1cc(NC(=O)C(=O)NC2CC(C)(C)NC(C)(C)C2)ccc1Cl
Activity [1]: Active
CC50 at 168 h [2]: 38 µM
pIC50 [3]: 5.48

CC1(C)CC(NC(=O)C(=O)Nc2ccc(Cl)cc2)CC(C)(C)N1
pIC50 [3]: 6.21

Cc1ccc(NC(=O)C(=O)NC2CC3(CCCCC3)NC3(CCCCC3)C2)cc1F (stereo not given)
Activity [1]: Active
CC50 at 168 h [2]: 91 µM
pIC50 [3]: 6.27

Cc1ccc(NC(=O)C(=O)NC2CC(C)(C)NC(C)(C)C2)cc1Br
Activity [1]: Active
CC50 at 168 h [2]: 32 µM
pIC50 [3]: < 5.00

O=C(Nc1ccc(Cl)c(F)c1)C(=O)NC1CC2(CCCCC2)NC2(CCCCC2)C1 (stereo not given)
Activity [1]: Active
Activity [4]: Active
CC50 at 168 h [2]: 11 µM
pIC50 [3]: 6.64

Cc1ccc(NC(=O)C(=O)NC2CC(C)(C)NC(C)(C)C2)cc1F
Activity [1]: Active
CC50 at 168 h [2]: 110 µM
pIC50 [3]: 5.55

Cc1cc(NC(=O)C(=O)NC2CC3(CCCCC3)NC3(CCCCC3)C2)ccc1Cl (stereo not given)
Activity [1]: Active
CC50 at 168 h [2]: 15 µM
pIC50 [3]: 5.59
